Hits are enriched below; roughly 3.1% of the tested compounds scored in any of these assays.
Bfl-1 A1 inh: caspase 3/7 activation in MEF A1-2A-BIM cells, primary screen, A1 inhibitor project, cell-based, luminescence, HTS; caspase activation, % (test concentration not listed); Caspase-Glo 3/7 luminescence, 3 h; percent of clofoctol response, vehicle zero; 330,000 tested, 0.066% active;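 active = over half of replicate activation scores above 10%, or exactly half above 10 with the replicate mean above 10; inconclusive = replicate mean below 10 yet half the replicates above 10; inactive = over half of replicates below 10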
T cruzi repl: inhibitors of intracellular T. cruzi growth, primary screen, luminescence, NIH3T3 host cells; inhibition, % (no concentration beside the values); T. cruzi beta-gal in NIH3T3, 90 h; 300,000 tested, 1.4% active;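 active = mean inhibition across valid replicates above about 55%, limit read from the data; inconclusive = mean below that limit but half or more replicates reach it; inactive = mean below it, under half of replicates reach it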;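 note: signal also drops with host cell toxicity which is not excluded here; higher percent means less beta-gal luminescence so fewer parasites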
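System – NIH/3T3 host cells with β-galactosidase reporter T. cruzi · Doses – single 50 nL compound addition per well in DMSO · Reagent – 5000 T. cruzi trypomastigotes/well · Medium – Low-serum DMEM with 2% FBS · Timing – ≥90 h infection period, 3 h prior cell attachment · Evaluation – parasite load inhibition, % · Technique – GalScreen luminescence, 60 min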
Calb FLC: C. albicans growth inhibition with fluconazole, primary screen, CaCi-2 strain, Alamar Blue fluorescence. growth inhibition, % (test concentration not listed). C. albicans CaCi-2 + fluconazole, 48 h. 300,000 tested, 0.57% active;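 active = growth inhibition above about 58% in most replicates, limit read from the data, passing the limit was not always enough; inconclusive = exactly half the replicates above a set limit; inactive = most replicates below a set limit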;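 note: all wells also contain fluconazole at 8 µg/ml as a sub-toxic cotreatment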
H9c2 TAG inh: inhibitors of triacylglycerol accumulation, primary screen, cell-based, uHTS, fluorescence, H9c2; H9c2 cells, Nile Red lipid (TAG) fluorescence; cells loaded with 200 µM oleic acid; inhibition, % at 12.5 µM; 230,000 tested, 0.66% active; AID 651582, 2012;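 active = pattern-corrected inhibition of lipid staining of at least 50% with the nuclear-stain viability signal not falling by more than 50%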
Beta cell apopt: inhibitors of cytokine-induced beta cell apoptosis, primary screen, luminescence; INS-1E cytokine-induced death, ATP luminescence, 48 h; percent of positive-control rescue, neutral wells zero; protection from apoptosis, % (concentration not given with the values); 300,000 tested, 0.8% active; AID 435005, 2010;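 active = Every replicate reaches about 75%, or at least half do and their mean reaches it too, limit read from the data; inconclusive = At least half of replicates reach the limit but their mean does not; inactive = Under half of replicates reach the limit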;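 note: higher means more ATP so stronger rescue from cytokine killing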
CSC inhib: cancer stem cell viability inhibitors, primary screen, luminescence | 300,000 tested, 1.1% active | AID 2717, 2010 | inhibition, % at 7.5 µM | cancer stem cell-like cells viability; in the data active = inhibition above about 75%; inconclusive = no clear call, values can overlap the other calls; tested in HMLE shEcad cells
TAG conf: triacylglycerol accumulation inhibitors, retest, confirmation, cell-based, single concentration, Nile Red fluorescence, H9c2 | shares compounds with H9c2 TAG inh | H9c2 lipid accumulation; cells loaded with 200 µM oleic acid | inhibition, % at 12.5 µM | 990 tested, 71% active | AID 651629, 2012;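 active = mean inhibition across replicates of 40% or more; inactive = mean inhibition below 40%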
Of the large screens only hits and unclear results are named; the others gave an inactive call (follow-up assays come after a bar, where shown).

CCOc1ccc(C(=O)Nc2nnc(NC(=S)Nc3ccccc3)s2)cc1	H9c2 TAG inh 50.7 | TAG conf 41.7
Cc1noc(C)c1-c1ccc2ncnc(NCC3CCCCN3C)c2c1 (stereo not given)	H9c2 TAG inh 62 (no result: T cruzi repl, Calb FLC) | TAG conf 51
O=C(NCC1CCCO1)c1ccc(Br)s1 (stereo not given)	none
COc1ccc(-c2cc3ccccc3n2CC(O)CN2CCCCC2)cc1 (stereo not given)	none
CCc1ccc(-c2nc(C(N)=O)c3[nH]c(=O)n(-c4ccccc4OC)c3n2)cc1	H9c2 TAG inh 72.6 | TAG conf 90.9
CCC(NC(=O)c1cc(COc2ccc(F)cc2Cl)on1)c1ccncc1 (stereo not given)	none (no result: Bfl-1 A1 inh, Beta cell apopt, CSC inhib)
CCOc1cc(CNc2ccc3c(c2)OCCO3)cc(Br)c1OCC	H9c2 TAG inh 52.8 | TAG conf 53.4
O=C(NC1CCCCC1)C(c1ccccc1)N(Cc1ccc2c(c1)OCO2)C(=O)c1cnsn1 (stereo not given)	H9c2 TAG inh 59.3 | TAG conf 41.3
Cc1cccc(CCN(C(=O)Cc2cccs2)C(C(=O)NC2CCCCC2)c2cccnc2)c1 (stereo not given)	none (no result: H9c2 TAG inh)
CC(/C=C/C(=O)c1ccc(C)cc1)=C\c1ccccc1	none
COc1ccccc1Nc1nnc(SCC(=O)Nc2nc(-c3ccc(F)cc3)cs2)s1	H9c2 TAG inh 51 | TAG conf 57
COc1cc(CC(=O)OCC(=O)c2ccc3c(c2)OCCO3)cc(OC)c1OC	H9c2 TAG inh 68 | TAG conf 49
COc1cc([C@@H]2c3cc4c(cc3[C@H](O)[C@H]3COC(=O)[C@H]23)OCO4)cc(OC)c1OC	H9c2 TAG inh 50.1 (no result: Calb FLC, Beta cell apopt) | TAG conf 48.5
O=[N+]([O-])c1cc(Br)c(Nc2ccccc2)c([N+](=O)[O-])c1	none (no result: H9c2 TAG inh)
COc1ccc(-c2cnnc(N/N=C/c3ccc(-c4ccc([N+](=O)[O-])cc4)o3)n2)cc1	H9c2 TAG inh 63.2 (no result: Bfl-1 A1 inh, T cruzi repl, Calb FLC, Beta cell apopt, CSC inhib) | TAG conf 61.0
Cc1nn(-c2ccccc2)c(C)c1NC(=O)COc1ccc([N+](=O)[O-])cc1	none
COc1ccccc1COC(=O)c1ccc(S(=O)(=O)N2CCOCC2)cc1	none (no result: T cruzi repl, Calb FLC)
CC(=O)c1ccc(N2CCN(S(=O)(=O)c3ccc4c(c3)CC(C)N4C(=O)C3CC3)CC2)cc1 (stereo not given)	none (no result: H9c2 TAG inh, Beta cell apopt)
O=C1C(Cl)=C(NCc2ccco2)C(=O)c2ccccc21	H9c2 TAG inh 65 (no result: Bfl-1 A1 inh, T cruzi repl, Calb FLC, Beta cell apopt, CSC inhib) | TAG conf 46
Cc1cccc(OCC(=O)Nc2cccc(C(=O)Nc3ccccc3C(=O)O)c2)c1	none
O=[N+]([O-])c1ccc(-c2ccc(/C=N/Nc3nc(N4CCCC4)nc(N4CCCC4)n3)o2)cc1	none
c1ccc2c(c1)NC(c1ccncc1)n1c-2nc2ccccc21 (stereo not given)	H9c2 TAG inh 52.6 | TAG conf inactive
CCCCCCC(NC(=O)Cc1ccc2ccccc2c1)C(=O)O (stereo not given)	none (no result: Bfl-1 A1 inh, T cruzi repl, Calb FLC, Beta cell apopt, CSC inhib)
COc1ccc(-c2cc(NC(C)=O)c3ncc(-c4ccc(F)cc4)n3c2)cc1OC	none (no result: Bfl-1 A1 inh, T cruzi repl, Calb FLC, Beta cell apopt, CSC inhib)
CN(C)S(=O)(=O)c1cccc(NC(=S)N/N=C/c2cccc(O)c2)c1	none (no result: H9c2 TAG inh)
CCCc1[nH]c2ccc(C(=O)OC)cc2c1CCC	none (no result: H9c2 TAG inh)
O=C(NCCc1nc2ccccc2[nH]1)c1ccc(Cl)c([N+](=O)[O-])c1	none
COc1ccc(-c2cc3nc(-c4ccccc4)cc(N4CCN(C(=O)c5ccccc5)CC4)n3n2)cc1	H9c2 TAG inh 52 (no result: Bfl-1 A1 inh, T cruzi repl, Calb FLC, Beta cell apopt, CSC inhib) | TAG conf 42
O=C(c1ccoc1)N1CCN(c2cc(-c3cccc(F)c3)nc3cc(-c4cccc(Cl)c4)nn23)CC1	H9c2 TAG inh 57 (no result: Bfl-1 A1 inh, T cruzi repl, Calb FLC, Beta cell apopt, CSC inhib) | TAG conf 49
CC(C)CN(C#N)c1nc(N2CCOCC2)nc(N2CCOCC2)n1	H9c2 TAG inh 61.8 | TAG conf 44.6
CNC(=O)c1ccc(-c2sc3nc(N4CCOCC4)c4c(c3c2N)CC(C)(C)OC4)o1	H9c2 TAG inh 51.7 | TAG conf 66.5
CCOc1cc2c(cc1O)CCC1C2CCC2(C)C(O)CCC12 (stereo not given)	H9c2 TAG inh 73.0 (no result: Bfl-1 A1 inh, T cruzi repl, Calb FLC, Beta cell apopt, CSC inhib) | TAG conf 57.4
Cc1c(C(=O)N(CCC#N)c2ccccc2)sc2nc3n(c(=O)c12)CCCC3	none (no result: H9c2 TAG inh)
CCOCCC(=O)Nc1ccc2c(c1)c(=O)n(C)n2C/C=C/c1ccccc1	H9c2 TAG inh 53.4 (no result: Bfl-1 A1 inh, T cruzi repl, Calb FLC, Beta cell apopt, CSC inhib) | TAG conf 49.3
C#CCN(C[C@@H]1[C@@H](OC(=O)NCc2ccco2)[C@@H](OC(=O)NCc2ccco2)CN(C(=O)OC(C)C)N1C(=O)OC(C)C)S(=O)(=O)c1ccc(C)cc1	H9c2 TAG inh 55.5 (no result: Bfl-1 A1 inh, T cruzi repl, Calb FLC, Beta cell apopt, CSC inhib) | TAG conf 61.7
CCOc1ccccc1-c1nc(-c2ccc(NC(=O)Cc3ccccc3OC)cc2)no1	T cruzi repl 56.3, H9c2 TAG inh 71.4 (no result: CSC inhib) | TAG conf 45.9
NC(=O)c1ncn([C@@H]2O[C@H](CNCc3ccc(OCC(=O)Nc4ccccn4)cc3)[C@@H](O)[C@H]2O)n1	none (no result: Bfl-1 A1 inh, T cruzi repl, Calb FLC, Beta cell apopt, CSC inhib)
CCOc1cc(/C=N\NC(=O)c2ccc(NC(=O)C(C)(C)C)cc2)ccc1OC(=O)c1cccc(C)c1	H9c2 TAG inh 64.4 | TAG conf inactive
Cc1ccc([N+](=O)[O-])cc1NC(=O)c1c(-c2ccccc2)noc1C	none
CCOC(=O)c1cnc2ccc(OCC)cc2c1N1CCN(c2ccccc2)CC1	H9c2 TAG inh 52.8, Beta cell apopt 104.8 | TAG conf inactive
NS(=O)(=O)c1ccc(CCNC(=O)c2ccccc2Cc2ccccc2)cc1	none
CSc1cccc(NC(=O)CN(C)S(=O)(=O)c2cnc[nH]2)c1	none (no result: H9c2 TAG inh)
CCN1/C(=C/c2ccc3cc(C)ccc3[n+]2CC)Sc2cc(C)ccc21	none (no result: Bfl-1 A1 inh, T cruzi repl, Calb FLC, Beta cell apopt, CSC inhib)
CCOC(=O)Cc1ccc(Nc2nc3cc(-c4sccc4C)sc3c(=O)n2C)cc1	H9c2 TAG inh 50.9 (no result: Bfl-1 A1 inh, T cruzi repl, Calb FLC, Beta cell apopt, CSC inhib) | TAG conf 70.7
C(=N\NCc1ccccc1)/c1ccc2nccnc2c1	none (no result: Beta cell apopt)
COc1ccc(CC(=O)Nc2ccc(-c3ccc4nnc(C)n4n3)cc2)cc1OC	H9c2 TAG inh 57.8 | TAG conf 71.5
CC1(C)CC(=O)C2=C(C1)Oc1nc3ccccc3cc1C2C(C#N)C#N (stereo not given)	H9c2 TAG inh 81.4 (no result: T cruzi repl) | TAG conf 60.4
Cc1ccc2cc3cc(C(=O)NCCCN4CCCCCC4)oc3nc2c1	H9c2 TAG inh 51 | TAG conf inactive
CCO[C@@H]1OC(C(=O)N2CCN(Cc3ccccc3)CC2)=C[C@H](c2ccc(C(F)(F)F)cc2)[C@H]1CCCO	H9c2 TAG inh 53 | TAG conf 52
COC(=O)C1C2OC(C(Br)C2Br)C1C(=O)OC (stereo not given)	none (no result: Bfl-1 A1 inh, T cruzi repl, Calb FLC, Beta cell apopt, CSC inhib)
